# ChEMBL document CHEMBL1126298, “New triazine derivatives as potent modulators of multidrug resistance” (1992)
# Tests used:
# [1] = system: DC3F/AD; assay: Increase in adriamycin uptake in modulator-treated cells relative to untreated cells at a concentration of 10 uM; assay type: functional, Cricetulus griseus
# Summary of the method: (§1)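 DC-3F/AD or KB-A1 cells (5 × 10⁶/mL) were incubated at 37 °C for 5 h with 50 μM adriamycin plus modulator (2.5–10 μM range). ADR fluorescence of 10 000 cells was read by flow cytometry at 4 °C with 488 nm argon-laser excitation. The value is the increase in mean fluorescence of treated cells over untreated cells.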
# [2] = system: DC3F/AD; assay: (§2) Increase in adriamycin uptake in modulator-treated cells relative to untreated cells at a concentration of 5 uM; assay type: functional, Cricetulus griseus; summary of the method: as §1
# [3] = system: Cricetinae gen. sp.; assay: (§3) Percent of cell viability remaining after incubating the cells with the modulator alone at a concentration of 10 uM; assay type: functional, Cricetulus griseus
# Summary of the method: (§4)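 Cells were grown with modulator alone for 4 days under the same conditions as the chemosensitivity assay, and read by MTT. Viability = (absorbance with modulator/absorbance of control cells) × 100. "tox" marks viability below 25%.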
# [4] = system: DC3F/AD; assay: Percent of cell viability remaining after incubating the cells with the modulator alone a concentration of 5 uM; assay type: functional, Cricetulus griseus; summary of the method: as §4
# [5] = system: KB; assay: Percent of cell viability remaining after incubating the cells with the modulator alone; assay type: functional, Homo sapiens; parameters: concentration or dose not given beside the values; summary of the method: as §4
# [6] = system: KB; assay: Increase in adriamycin uptake in modulator-treated cells relative to untreated KB-A1 cells at a concentration of 5 uM; assay type: functional, Homo sapiens; summary of the method: as §1
# [7] = system: KB; assay: Compound was evaluated for the in vitro activity in KB-A1 cell line. Activity expressed as fold reversion (Ratio of IC50(adriamycin alone) / IC50(adriamycin + modulator) at a concentration of 5 uM; assay type: functional, Homo sapiens
# Summary of the method: (§5)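 Human epidermoid KB-A1 cells (Pgp-overexpressing) were grown in RPMI 1640 with 10% FCS and 10 mM HEPES (pH 7.4). They were exposed for 4 days to adriamycin (nine graded concentrations, in triplicate) with or without 5 μM modulator. IC50 was read by the MTT assay. Fold reversion = IC50(ADR alone)/IC50(ADR + modulator).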
# [8] = system: DC3F/AD; assay: In vitro activity in DC-3F/AD cell line(Ratio of IC50(actinomycin D alone) / IC50(actinomycin D + modulator) at a concentration of 5 uM
# [9] = system: DC3F/AD; assay: In vitro activity in DC-3F/AD cell line Ratio of IC50(actinomycin D alone) / IC50(actinomycin D + modulator) at a concentration of 10 uM
# [10] = system: DC3F/AD; assay: as §3; assay type: functional, Cricetulus griseus; summary of the method: as §4
# [11] = system: KB; assay: In vitro activity in KB-A1 cell line activity expressed as fold reversion (Ratio of IC50(adriamycin alone) / IC50(adriamycin + modulator) at a concentration of 5 uM; assay type: functional, Homo sapiens; summary of the method: as §5
# [12] = system: P388; assay: Antitumor activity of vincristine against P388 leukemia cell line in mice at a dose of 100 mg/kg.; assay type: functional, Mus musculus
# [13] = system: P388; assay: Antitumor activity of vincristine against P388 leukemia cell line in mice at a dose of 50 mg/kg.; assay type: functional, Mus musculus
# [14] = system: DC3F/AD; assay: Percent of cell viability remaining after incubating with a 10 uM concentration; assay type: functional, Cricetulus griseus; summary of the method: as §4
# [15] = system: Cricetinae gen. sp.; assay: Compound was evaluated for in vitro activity in DC-3F/AD cell line(Ratio of IC50(actinomycin D alone) / IC50(actinomycin D + modulator) at a concentration of 5 uM
# [16] = system: DC3F/AD; assay: Percent of cell viability remaining after incubating the cells with the modulator alone at a concentration of 5 uM; assay type: functional, Cricetulus griseus; summary of the method: as §4
# [17] = system: DC3F/AD; assay: Compound was evaluated for in vitro activity in DC-3F/AD cell line (Ratio of IC50(actinomycin D alone) / IC50(actinomycin D + modulator) at a concentration of 5 uM
# [18] = system: P388; assay: Antitumor activity of vincristine against P388 leukemia cell line in mice at a dose of 100 mg/kg; assay type: functional, Mus musculus
# [19] = system: P388; assay: Antitumor activity of vincristine against P388 leukemia cell line in mice at a dose of 50 mg/kg; assay type: functional, Mus musculus
# [20] = system: KB; assay: as §2; assay type: functional, Homo sapiens; summary of the method: as §1
# [21] = system: P388/VCR; assay: Antitumor activity of vincristine against P388/VCR leukemia in mice at a dose of 100 mg/kg.; assay type: functional, Mus musculus
# [22] = system: P388/VCR; assay: Antitumor activity of vincristine against P388/VCR leukemia in mice at a dose of 50 mg/kg.; assay type: functional, Mus musculus
# [23] = system: P388/VCR; assay: Antitumor activity of vincristine against P388/VCR leukemia in mice at a dose of 100 mg/kg; assay type: functional, Mus musculus
# [24] = system: P388/VCR; assay: Antitumor activity of vincristine against P388/VCR leukemia in mice at a dose of 50 mg/kg; assay type: functional, Mus musculus
smiles,measurement,setting,value
C=CCNc1nc(NCC=C)nc(N2CCN(CC3c4ccccc4CCc4ccccc43)CC2)n1,Increase,[1],24.5
same,Increase,[2],17.6
same,Viability,[3],70%
same,Viability,[4],84%
same,Viability,[5],121%
same,Increase,[6],29.7
same,Fold reversion,[7],63
same,Fold reversion,[8],464
same,Fold reversion,[9],1832
C=CCNc1nc(NCC=C)nc(N2CCC(NCC3c4ccccc4N(C)S(=O)(=O)c4cc(Cl)ccc43)CC2)n1 (stereo not given),Increase,[1],24.1
same,Increase,[2],22.8
same,Of viability,[10],77%
same,Viability,[4],91%
same,Viability,[5],92%
same,Increase,[6],39.8
same,Fold reversion,[11],147
same,T/C,[12],173%
same,T/C,[13],177%
same,Fold reversion,[8],2804
same,Fold reversion,[9],9570
C=CCNc1nc(NCC)nc(N2CCC(NCC3c4ccccc4COc4ccccc43)CC2)n1 (stereo not given),Increase,[1],21.8
same,Increase,[2],18
same,Viability,[4],76%
same,Viability,[5],101%
same,Increase,[6],38.8
same,Fold reversion,[11],229
same,T/C,[12],180%
same,T/C,[13],196%
same,Viability,[14],86%
same,Fold reversion,[9],2630
same,Fold reversion,[15],1327
C=CCNc1nc(NCC=C)nc(N2CCN(C(c3ccc(F)cc3)c3ccc(F)cc3)CC2)n1.CS(=O)(=O)O,Increase,[1],17.9
same,Increase,[2],7.3
same,Viability,[16],65%
same,Viability,[14],63%
same,Fold reversion,[8],112
same,Fold reversion,[9],235
COc1ccc(CCN(C)CCCC(C#N)(c2ccc(OC)c(OC)c2)C(C)C)cc1OC (stereo not given),Increase,[1],7.5
same,Increase,[2],2.6
same,Viability,[4],43%
same,Viability,[5],75%
same,Increase,[6],13.4
same,Fold reversion,[7],26
same,Viability,[14],39%
same,Fold reversion,[9],34
same,Fold reversion,[17],3
C=CCNc1nc(NCC=C)nc(N2CCC(NCC3c4ccccc4COc4ccccc43)CC2)n1 (stereo not given),Increase,[1],25.3
same,Increase,[2],25.5
same,Viability,[4],82%
same,Viability,[5],106%
same,Increase,[6],53.7
same,Fold reversion,[7],274
same,T/C,[18],191%
same,T/C,[19],196%
same,Viability,[14],78%
same,Fold reversion,[8],1932
same,Fold reversion,[9],5344
C=CCNc1nc(NCCC)nc(N2CCC(NCC3c4ccccc4CCc4ccccc43)CC2)n1,Increase,[1],24.9
same,Increase,[2],27.3
same,Viability,[4],85%
same,Viability,[5],55%
same,Increase,[20],51.3
same,Fold reversion,[11],221
same,T/C,[12],176%
same,T/C,[13],179%
same,Viability,[14],42%
same,Fold reversion,[8],2753
same,Fold reversion,[9],4455
C=CCNc1nc(NCC=C)nc(N2CCC(NC(c3ccccc3)c3ccccc3)CC2)n1,Increase,[1],40
same,Increase,[2],25.9
same,Viability,[16],75%
same,Viability,[14],61%
same,Fold reversion,[8],905
same,Fold reversion,[9],1828
C=CCNc1nc(NCCC)nc(N2CCC(NCC(c3ccccc3)c3ccccc3)CC2)n1,Increase,[1],34.2
same,Increase,[2],26
same,Viability,[4],77%
same,Viability,[5],93%
same,Increase,[6],51.5
same,Fold reversion,[11],236
same,T/C,[21],163%
same,T/C,[22],167%
same,T/C,[12],177%
same,T/C,[13],176%
same,Viability,[14],66%
same,Fold reversion,[8],965
same,Fold reversion,[9],2356
C=CCNc1nc(NCC=C)nc(N2CCC(NCC(c3ccc(F)cc3)c3ccc(F)cc3)CC2)n1,Increase,[1],35.6
same,Increase,[2],26.1
same,Viability,[4],78%
same,Viability,[5],75%
same,Increase,[6],56.5
same,Fold reversion,[11],168
same,T/C,[19],168%
same,T/C,[23],185%
same,T/C,[24],176%
same,T/C,[12],157%
same,Viability,[14],62%
same,Fold reversion,[9],2564
same,Fold reversion,[17],918
